Screening data: PubChem, several laboratories
A selection: hits, their analogues and other compounds. The true share with any hit is near 1%.
FXIa inh 1536 – blocks human coagulation factor XIa protease activity; purified FXIa, Boc-Glu-Ala-Arg-AMC fluorogenic substrate; inhibition, % at 5 µM; P03951; AID 798; 0.14% of 220,000 active;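 active = inhibition of at least 40%; inactive = inhibition below 40%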;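 also: fluorescence of freed AMC excited at 355 nm; 0% = enzyme without compound and 100% = no enzyme blank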
Furin inh – inhibitors of human furin | P09958 | inhibition, % at 20 µM or 30 µM | purified furin, fluorogenic substrate cleavage | 0.061% of 220,000 active; in the data active = inhibition above about 25%
FXIIa inh 1536 – inhibitors of human coagulation factor XIIa. inhibition, % at 5 µM. 0.3% of 220,000 active. purified FXIIa, Boc-QGR-AMC fluorogenic substrate, 2 h. AID 800; in the data active = inhibition above about 40%;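 also: 0% = enzyme with no compound and 100% = blank without enzyme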
Thrombin inh – blocks human thrombin protease activity; inhibition, % at 5 µM; 0.26% of 220,000 active; alpha-thrombin, Boc-VPR-AMC fluorogenic substrate cleavage; AID 1046; P00734;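 active = inhibition at or above 40%; inactive = inhibition below 40%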;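 also: 0% = enzyme with no compound and 100% = wells without enzyme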
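Test system: human alpha-thrombin protein / Dosing: one concentration per compound, 5 µM, with 0.2% DMSO / Medium: pH 7.5 Tris-saline with Tween 20 / Benchmarks: no-compound enzyme wells and no-enzyme blanks / Read-out basis: percent inhibition of thrombin substrate cleavage / Timing: reaction at room temperature / Measured by: fluorescence, ex 355 nm, em 460 nm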
HSV augment – HSV replication enhancement; HSV replication augmentation in cells, fold increase; 0.005% of 220,000 active; maximum fold increase; in the data active = maximum fold increase above about 1.5; inconclusive = no clear call, values can overlap the other calls; tested in PC3 cells
KLK5 inh – inhibitors of human kallikrein 5 | recombinant hK5, fluorogenic AMC substrate cleavage | 0.59% of 210,000 active | inhibition, % at 5 µM;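 active = inhibition of 40% or more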;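 also: 0% = enzyme controls without compound and 100% = no-enzyme blanks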
Target sequence (Q9Y337 67-293 limits assumed): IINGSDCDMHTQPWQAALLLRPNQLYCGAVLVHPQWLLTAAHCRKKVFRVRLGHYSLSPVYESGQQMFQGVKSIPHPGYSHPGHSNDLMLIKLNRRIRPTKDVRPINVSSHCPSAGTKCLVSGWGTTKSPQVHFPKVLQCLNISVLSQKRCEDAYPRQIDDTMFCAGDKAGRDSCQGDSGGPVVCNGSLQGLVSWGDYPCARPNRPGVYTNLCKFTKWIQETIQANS
* marks the source's active call; other numbers are inactive results; i = inactive; u = inconclusive; x = no result shown.

SMILES	FXIa inh 1536	Furin inh	FXIIa inh 1536	Thrombin inh	HSV augment	KLK5 inh
CC1(C)CC(=O)CC(=NCC(=O)O)C1	-7	-12	-2	0	i	128*
Cc1cc(Br)ccc1-n1[nH]c(C)c(C=Nc2cccc3nsnc23)c1=O	3	-14	15	-3	i	-4
Cc1nc2c(cnn2-c2ccc(Cl)cc2)c(=O)n1-c1ccc(N2CCC(C)CC2)cc1	14	-12	17	17	x	54*
CC(=O)Nc1cccc(NC(=O)C2CCCN2C(=O)Nc2cccc(C)c2)c1 (centres undefined)	12	-26	11	15	i	41*
CC(CO)(CO)NCc1ccc(-c2ccccc2)cc1	1	-11	18	46*	i	40
COc1cccc2sc(NC(=O)c3ccc(S(=O)(=O)N4CCOCC4)cc3)nc12	16	-9	41*	19	i	32
Cc1onc(-c2ccccc2)c1CNC(=O)C1COc2ccccc2O1 (centres undefined)	-1	-9	6	-2	i	-4
Cc1ccc(/C=N\Nc2nc3ccc(Cl)cc3[nH]2)o1	20	-6	52*	4	i	-79
Cc1cc(C)c(NC(=O)c2ccoc2C)c(C)c1	5	-8	19	12	i	61*
CCN(C(=O)COC(=O)/C=C/c1c(C)nn(-c2ccccc2)c1C)C1CCS(=O)(=O)C1 (centres undefined)	43*	-5	26	14	i	32
COC(=O)c1ccc2nc(NC(=O)CN3C(=O)CCC3=O)sc2c1	13	-22	21	15	i	50*
COc1cc(C=O)ccc1Oc1nc(Nc2ccc(F)cc2F)nc(N2CCOCC2)n1	27	1	34	10	i	63*
COc1ccccc1OCC(O)CN1C(=O)NC(C)(C)C1=O (centres undefined)	3	-19	19	15	i	64*
Cc1nn(Cc2ccc(Br)cc2)c(C)c1NC(=O)c1nn(C)cc1Cl	-2	-15	6	-3	i	-10
CCC1CCCCN1C(=O)c1ccc(OC2CCN(C(=O)C3CC3)CC2)cc1 (centres undefined)	12	-7	15	1	i	x
CCCCOP(=O)(c1ccc(N(C)C)cc1)C(Nc1ccccc1)c1ccccc1 (centres undefined)	0	16	1	-4	i	-13
CCOc1cc(C(=O)NC)cc(OCC)c1OCC	-8	-31	12	22	i	44*
Cc1cccc(C)c1-n1nnnc1C1(Nc2ccccc2)CCCCC1	-13	-3	-1	-1	x	-18
O=P(O)(O)COc1ccccc1P(=O)(c1ccccc1)c1ccccc1	2	-17	11	3	i	2
C/C(=N\NC(=O)CCn1nnc2ccccc21)c1cccs1	11	-2	43*	24	i	19
CCN(CC)S(=O)(=O)c1cccc(NC(=O)/C=C/c2ccc([N+](=O)[O-])cc2)c1	5	-11	7	-3	i	-8
O=C(NC1CCS(=O)(=O)C1)/C(=C\c1ccc(F)cc1)NC(=O)c1ccccc1 (centres undefined)	-4	-5	2	-15	i	3
COc1cccc2sc(N(C)c3ccccc3)nc12	15	-9	26	-3	i	-7
CC(/C=C/c1ccccc1)=N/NC(=O)c1cnccn1	4	27*	11	3	i	-9
CC1=C(C(=O)OCC2CCCO2)C(c2ccc(C)o2)C2=C(CC(c3ccc(N(C)C)cc3)CC2=O)N1 (centres undefined)	-1	-6	11	4	i	-2
SMILES	FXIa inh 1536	Furin inh	FXIIa inh 1536	Thrombin inh	HSV augment	KLK5 inh
c1ccc(Nc2cccc(Nc3ccccc3)c2)cc1	10	-10	17	14	i	48*
O=C(CCn1nnc2ccccc21)NNC(=O)C1CCCCC1	-6	-28	1	-9	i	-5
CC(=O)Nc1nonc1NC(=O)CSc1ccccn1	11	-5	70*	0	i	4
O=C(N/N=C/C=C/c1ccccc1)c1cnccn1	2	-6	9	-3	i	-14
O=C(O)CCN1C(=O)C2C3c4ccccc4C(c4ccccc43)[C@@H]2C1=O (some centres undefined)	31	-9	46*	23	i	30
O=C(NCc1csc(-c2cccs2)n1)c1cccc(Cl)c1	3	-10	4	-3	i	-2
COc1ccc(N/C(=N\c2nc(C)cc(C)n2)NC(C)=O)cc1OC	1	-24	13	50*	i	-5
Cc1nn(CCc2nn[nH]n2)c2nc(C(F)(F)F)cc(C(F)(F)F)c12	-2	-25	12	0	i	-54
O=C(c1cc2cc(Br)ccc2o1)N1CCCC1	37	-2	x	57*	i	18
O=C(NNC(=O)c1cccs1)c1ccc([N+](=O)[O-])cc1	5	-4	0	-10	i	4
CCN1C(=O)c2n[nH]c(C(=O)OC)c2C1=O	17	-22	44*	14	i	90*
COc1ccc(NC(=S)NCc2cccn2C)cc1	-3	-21	13	1	i	11
CCN(CC)Cc1ccccc1Sc1ccccc1	8	-21	4	44*	i	44*
COc1ccc(N2C(=S)N=C(Nc3ccccc3)C23CCCCC3)cc1	-2	-31	10	101*	x	1
Cc1ccc(-c2nc(N3CCOCC3)sc2C(=O)N2CCCCC2)cc1	20	-10	24	-5	x	-1
CCOC(=O)C1=C(c2ccccc2)NC(N)=NC1c1ccc(OCc2ccc(Cl)cc2)c(OC)c1 (centres undefined)	-11	-7	-1	-8	i	2
O=C(NCc1ccc(C(F)(F)F)cc1)C12CN(Cc3ccccc3)CC1C(c1cccc([N+](=O)[O-])c1)=NO2 (centres undefined)	8	-8	9	17	i	42*
O=C(COC(=O)c1cc(Br)ccc1O)Nc1cc(S(=O)(=O)N2CCCC2)ccc1Cl	-8	-23	1	45*	i	-19
CCOC(=O)n1ccc(C(=O)Nc2ccccc2F)n1	6	-17	20	24	i	2
CCSc1ccc(C(=O)NCC(=O)O)cc1	0	-22	5	-3	i	-2
CCCN(CCC)S(=O)(=O)c1ccc(C(=O)Nc2nnc(COC)o2)cc1	-1	-19	2	-1	i	-2
COc1ccc(N(CC(=O)Nc2ccccc2SC)S(C)(=O)=O)cc1OC	12	-22	45*	0	i	-15
